In ChEMBL document CHEMBL4715934, “Discovery of Imidazopyridines as Potent Inhibitors of Indoleamine 2,3-Dioxygenase 1 for Cancer Immunotherapy” (ACS Med Chem Lett, 2021):

Columns and labels:
[1] = Metabolic stability in mouse liver microsomes assessed as parent compound remaining at 0.5 uM after 10 mins; assay type: ADME, Microsome; settings: read-out: Stabilty
Procedure, shortened: (§1)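 Parent compound at 0.5 μM incubated 10 min with 1 mg/mL human, mouse or rat liver microsomes; fraction of parent remaining reported; average of N = 2 unless noted.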

[2] = target: T1, Indoleamine 2,3-dioxygenase 1 (Homo sapiens, UniProt P14902); assay: Inhibition of IDO1 in recombinant IFN-gamma induced human HeLa cells incubated for 18 hrs by fluorescence microplate reader assay
Procedure, shortened: (§2)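 HeLa (human) or M109 (murine) cells induced with IFNγ to express IDO1, then cellular IDO1 activity measured; values are the average of N = 2 unless noted.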

[3] = target: Indoleamine 2,3-dioxygenase 1 (Mus musculus, UniProt P28776); assay: Inhibition of IDO1 in recombinant IFN-gamma induced mouse M109 cells incubated for 18 hrs by fluorescence microplate reader assay; assay type: cell-based; procedure, shortened: as §2
[4] = Metabolic stability in rat liver microsomes assessed as parent compound remaining at 0.5 uM after 10 mins; assay type: ADME, Microsome; settings: read-out: Stabilty; procedure, shortened: as §1
[5] = Metabolic stability in human liver microsomes assessed as parent compound remaining at 0.5 uM after 10 mins; assay type: ADME, Microsome; settings: read-out: Stabilty; procedure, shortened: as §1
[6] = target: T1, Indoleamine 2,3-dioxygenase 1; assay: Inhibition of IDO1 in IFN-gamma/LPS induced human whole blood assessed as tryptophan/kynurenine level measured after 18 hrs by RapidFire mass spectrometry; assay type: tissue-based
[7] = In vivo inhibition of IDO1 in mouse xenografted with human SKOV3 cells assessed as reduction in tumor kynurenine AUEC at 60 mg/kg, po qd for 5 days measured upto 24 hrs after dosing relative to vehicle treated control; assay type: functional; settings: SK-OV-3, po, 120 h, time 5 day
Procedure, shortened: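 nu/nu nude mice carrying SKOV3 tumors grown 2 weeks; dosed QD for 5 days starting day 14. On day 18, tumor sampled at 2, 6 and 24 h for drug level and kynurenine. […] Kyn reduction measured at steady state after the 5th dose, taken as area under the Kyn concentration–time curve 0–24 h versus vehicle control.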

in vivo = settings: mouse, tumor, po, 60 mg/kg
[8] = Induction of proliferation of human T eff cells by T cell/DC mixed lymphocyte reaction (MLR) assay

Indoleamine 2,3-dioxygenase 1 (Mus musculus, UniProt P28776), sequence (P28776 whole entry): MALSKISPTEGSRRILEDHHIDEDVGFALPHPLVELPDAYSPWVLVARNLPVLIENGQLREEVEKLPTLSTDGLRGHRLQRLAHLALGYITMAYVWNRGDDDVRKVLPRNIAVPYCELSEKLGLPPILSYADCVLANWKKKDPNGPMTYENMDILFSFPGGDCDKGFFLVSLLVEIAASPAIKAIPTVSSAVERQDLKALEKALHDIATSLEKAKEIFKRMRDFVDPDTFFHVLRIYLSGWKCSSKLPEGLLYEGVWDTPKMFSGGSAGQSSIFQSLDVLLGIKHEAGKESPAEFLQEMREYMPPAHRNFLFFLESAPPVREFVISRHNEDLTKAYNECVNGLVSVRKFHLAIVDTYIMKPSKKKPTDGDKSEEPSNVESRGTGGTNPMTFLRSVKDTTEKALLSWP
T1 sequence (P14902 whole entry): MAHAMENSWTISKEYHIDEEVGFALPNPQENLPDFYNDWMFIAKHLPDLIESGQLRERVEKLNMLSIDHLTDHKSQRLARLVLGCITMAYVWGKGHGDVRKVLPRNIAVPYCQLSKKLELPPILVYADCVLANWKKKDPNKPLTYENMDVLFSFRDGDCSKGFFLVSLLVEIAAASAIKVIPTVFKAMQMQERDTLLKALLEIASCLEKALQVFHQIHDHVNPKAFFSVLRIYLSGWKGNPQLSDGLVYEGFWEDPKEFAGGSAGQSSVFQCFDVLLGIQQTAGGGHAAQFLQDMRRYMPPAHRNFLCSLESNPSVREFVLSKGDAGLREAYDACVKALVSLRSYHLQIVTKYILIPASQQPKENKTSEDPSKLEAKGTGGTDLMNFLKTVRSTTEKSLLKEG

SMILES | remaining at 10 min, 0.5 µM [1] | IC50 [2] | IC50 [3] | remaining at 10 min, 0.5 µM [4] | remaining at 10 min, 0.5 µM [5] | IC50 [6] | inhibition in vivo at 60 mg/kg [7] | AUC at 120 h (in vivo) | EC50 [8]
CCC(c1nc2ncc(Cl)cc2[nH]1)[C@H]1CC[C@@H](c2ccnc3ccc(F)cc32)CC1 (some centres not stated) | 7% | 2 nM | 5 nM | 35% | 78% | 6 nM | – | – | –
COc1ccc(-c2nnc(N[C@H](C)[C@H]3CC[C@@H](c4ccnc5ccc(F)cc54)CC3)o2)cc1 | 17% | 3 nM | 14 nM | 35% | 64% | – | – | – | –
CCC(Nc1nnc(-c2ccc(OC)cc2)o1)[C@H]1CC[C@@H](c2ccnc3ccc(C(F)(F)F)cc32)CC1 (some centres not stated) | 39% | 3 nM | 6 nM | 100% | 83% | 50 nM | – | – | –
C[C@@H](c1nnc(-c2ccc(Cl)cc2)[nH]1)[C@H]1CC[C@@H](c2ccnc3ccc(F)cc32)CC1 | 69% | 20 nM | 286 nM | 82% | 88% | – | – | – | –
C[C@@H](C(=O)Nc1ccc(Cl)cc1)[C@H]1CC[C@@H](c2ccnc3ccc(F)cc32)CC1 | – | – | – | 86% | – | – | 61% | 34.9 µM·h | 2 nM
CCC(c1nc2ccc(Cl)cc2[nH]1)[C@H]1CC[C@@H](c2ccnc3ccc(F)cc32)CC1 (some centres not stated) | 49% | 2 nM | 3 nM | 27% | 82% | 9 nM | – | – | –
COCC(Nc1nnc(-c2ccc(OC)cc2)o1)[C@H]1CC[C@@H](c2ccnc3ccc(F)cc32)CC1 (some centres not stated) | 19% | 3 nM | 44 nM | 24% | 57% | 31 nM | – | – | –
C[C@@H](c1nc2ncc(Cl)cc2[nH]1)[C@H]1CC[C@@H](c2ccnc3ccc(F)cc32)CC1 | 22% | 4 nM | 36 nM | 17% | 67% | 39 nM | – | – | –
C[C@@H](c1nc2ccc(Cl)cc2[nH]1)[C@H]1CC[C@@H](c2ccnc3ccc(F)cc32)CC1 | – | 3 nM | – | 8% | – | 32 nM | – | – | –
